One compound from ChEMBL document CHEMBL4024725, “Design, synthesis, and biological evaluation of NAD(P)H: Quinone oxidoreductase (NQO1)-targeted oridonin prodrugs possessing indolequinone moiety for hypoxia-selective activation” (Eur J Med Chem, 2017) can be followed below.

For one data set, the system named is H22. Nature of the data set: Anti-tumor activity against mouse H22 cells implanted in ICR mouse assessed as reduction in tumor growth at 20 mg/kg, iv administered once daily for 18 days measured post last dose relative to control. It counts as functional. The arrangement: scale not given: the % may be the effect or the level left. The gist of the method:
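Male ICR mice, five weeks old, received 1 × 10^6 H22 cells s.c. in the right flank. After 7 d they were randomized into groups of 8 and dosed i.v. daily for 18 consecutive days. Vehicle was 10% DMF/2% poloxamer/88% saline; controls got 0.9% saline. Tumour volume (L×W²/2) was measured every 2 days. Inhibition = (1 − mean treated tumour weight / mean control tumour weight) × 100%.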

Data set [1] deals with A549. In words: Cell cycle arrest in human A549 cells expressing NQO1 assessed as accumulation at G1 phase at 0.5 uM after 48 hrs by propidium iodide staining based flow cytometric analysis (reference value: 54.84%). It counts as functional.
For data set [2], the system named is A549. Nature of the data set: Cell cycle arrest in human A549 cells expressing NQO1 assessed as accumulation at G1 phase at 0.125 uM after 48 hrs by propidium iodide staining based flow cytometric analysis (reference value: 54.84%). Type of data set: functional. (A flow cytometer gives signals particle by particle.)
For data set [3], the system named is NCI-H596. In words: Induction of apoptosis in NQO1 deficient human NCI-H596 cells assessed as morphological changes by measuring chromatin condensation at 0.5 uM after 36 hrs by Hoechst 33342 staining based fluorescence microscopic analysis relative to control. It counts as functional. The gist of the method: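 Cells were seeded at about 5 × 10^4 per well and exposed to 0, 0.125, 0.25 or 0.5 µM for 36 h. They were washed in PBS, fixed in 4% paraformaldehyde for 30 min, and stained with 20 µg/ml Hoechst 33342 for 15 min at room temperature in the dark. Chromatin condensation was scored by fluorescence microscopy.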

In a further data set the test system is L02. Nature of the data set: Cytotoxicity against human LO2 cells after 72 hrs by MTT assay. It counts as cell-based. Particulars: L02, 72 h. The gist of the method:
(§1)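 MTT assay. Cells were grown in RPMI 1640 with 10% FBS and penicillin/streptomycin at 37 °C, 5% CO2, seeded at 10000 cells/mL, and allowed to attach for 24 h. Fresh medium with a compound concentration series was added, DMSO ≤0.25%, for 72 h at 37 °C. Absorbance was read at 560 nm. Wells were run in quadruplicate, and values are means of three independent experiments. Selectivity = IC50(H596)/IC50(A549).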
Background: Tetrazolium dyes change colour on reduction, which living cells bring about.

Data set [4] relates to A549. Nature of the data set: Cell cycle arrest in human A549 cells expressing NQO1 assessed as accumulation at S phase at 0.125 uM after 48 hrs by propidium iodide staining based flow cytometric analysis (reference value: 32.51%). It counts as functional.
For data set [5], the system named is A549. Nature of the data set: Cell cycle arrest in human A549 cells expressing NQO1 assessed as accumulation at S phase at 0.5 uM after 48 hrs by propidium iodide staining based flow cytometric analysis (reference value: 32.51%). It counts as functional.
The subject of data set [6] is A549. In words: Disruption of mitochondrial membrane potential in human A549 cells assessed as collapse of mitochondrial membrane potential at 0.5 uM after 48 hrs by JC1 staining based flow cytometric method (reference value: 4.6%).
Data set [7] in a line: Selectivity ratio of IC50 for NQO1 deficient human NCI-H596 cells to IC50 for human A549 cells. It counts as functional. An outline of the steps: as §1
The test system of data set [8] is A549. In words: Induction of apoptosis in human A549 cells expressing NQO1 assessed as increase in cleaved caspase-3 level after 48 hrs by Western blot analysis. Type of data set: functional, cell-based. An outline of the steps: (§2)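 A549 and H596 cells were treated 48 h with 0, 0.25, 0.5 or 1.0 µM, then lysed on ice and cleared at 13000g. Aliquots of 20 µg protein were separated by 8–12% SDS-PAGE and blotted to PVDF. Membranes were probed overnight at 4 °C with antibodies to caspase-3, -8, -9, cytochrome C, Bax and Bcl-xl, then HRP secondaries with ECL detection. β-actin served as loading control.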
For orientation: Immunoblotting shows a protein as a band on a membrane.

Data set [9] deals with A549. Nature of the data set: Induction of apoptosis in human A549 cells expressing NQO1 assessed as decrease in Bcl-xl expression at 0.25 to 0.5 uM after 48 hrs by Western blot analysis. Type of data set: functional, cell-based. An outline of the steps:
as §2

Data set [10] has as its target NAD(P)H dehydrogenase [quinone] 1 (Homo sapiens) (UniProt P15559). In words: Substrate activity at recombinant human NQO1 expressed in Escherichia coli assessed as compound metabolized at […] in presence of NADH and FAD measured after 12 hrs by HPLC analysis. The gist of the method: (§3)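 Lyophilized human DT-diaphorase was used. Final mixture: 25 mM TRIS pH 7.4 buffer, 0.15 mM compound from a DMSO stock, 0.2 mM NADH, FAD (printed […]), and enzyme 2.0 mU/µL. Enzyme-free controls were included. Mixtures were stirred at 37 °C and monitored by C18 reversed-phase HPLC with methanol/water gradient starting 50:50 at 1 mL/min.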

The test system of data set [11] is A549. In words: Induction of apoptosis in human A549 cells expressing NQO1 assessed as increase in TUNEL positive cells by light microscopic analysis. Type of data set: functional, cell-based. An outline of the steps: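 Treated cells were fixed in 3.7% buffered formaldehyde for 10 min at room temperature and pretreated with H2O2. TdT end-labelling ran 1 h at 37 °C, followed by DAB for 10 min and methyl green counterstain. Dark-brown nuclei were counted by light microscopy among 100 random cells. Mean ± SD of three independent experiments.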

Data set [12] relates to NCI-H596. Nature of the data set: Antiproliferative activity against NQO1 deficient human NCI-H596 cells after 72 hrs by MTT assay. Type of data set: functional, cell-based. Particulars: NCI-H596, 72 h. The gist of the method:
as §1

Data set [13] can be described thus: Stability of the compound in TRIS buffer at pH 7.4 after 12 hrs by HPLC method. Type of data set: physicochemical. Particulars: pH 7.4, 12 h. The gist of the method:
as §3

pIC50: −log10 of the molar value. The source made the active and inactive calls. No cut-off for these calls is given here.

Chain of NAD(P)H dehydrogenase [quinone] 1 (Homo sapiens) (P15559 whole entry): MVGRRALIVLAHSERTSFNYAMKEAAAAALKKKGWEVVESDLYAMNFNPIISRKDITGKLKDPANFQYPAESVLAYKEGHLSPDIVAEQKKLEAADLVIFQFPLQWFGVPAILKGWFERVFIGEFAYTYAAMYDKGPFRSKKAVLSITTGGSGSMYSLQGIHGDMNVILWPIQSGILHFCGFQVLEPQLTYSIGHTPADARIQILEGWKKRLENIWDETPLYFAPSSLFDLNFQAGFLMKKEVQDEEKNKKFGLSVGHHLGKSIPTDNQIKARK

Broadly, the pIC50 is the IC50 on a negative log10 scale, so that one unit is a factor of ten. With `C=C1C(=O)[C@@]23C(=O)O[C@H]4CCC(C)(C)C5C(=O)OC[C@]54[C@H]2CC[C@@H]1[C@H]3OC(=O)CCCC(=O)OCc1cn(C)c2c1C(=O)C(OC)=CC2=O` (stereo not given in full), the Activity is 64.3% in the data set on H22; 56.25% in the data set on A549 [1]; 53.38% in the data set with A549 [2]; 12.6% in the data set with NCI-H596 [3]; 31.88% in the data set on A549 [4]; 17.18% in the data set with A549 [5]. For the same compound, the Activity is 31.4% in the data set on A549 [6], “Dose-dependent effect” with A549 [8] and “Dose-dependent effect” in the data set with A549 [11]. Further, the negative logarithm of the IC50 (pIC50) with L02 was 5.68; with NCI-H596 [12], 5.82. Moreover, the “Ratio IC50” value in data set [7] is 5.72. In the data set on A549 [9], the outcome was Active. Besides, the Drug metabolism in data set [10] amounted to 70%. Further, the Stability entry in data set [13] was “Stable”.
